# Only some compounds are listed: those with a hit (about 2.2% of all), similar ones and a draw of the others.
# APP 5'UTR act = activators of APP 5'UTR luciferase reporter, primary screen, SH-SY5Y cells. SH-SY5Y APP 5'UTR luciferase reporter, luminescence; zero percent = DMSO vehicle wells. activation, % at 2 µM. 190,000 tested, 1% active;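 active = activation above a set limit, based on mean plus 3 SD of controls, cut at about 140% in these data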
# FLuc inh counter = firefly luciferase enzyme inhibitors, primary screen, artefact control for luciferase-based inhibitor screens, biochemical, luminescence, ATPLite. inhibition, % at 10 µM. 200,000 tested, 1.5% active. Luciferin 4-monooxygenase (Photinus pyralis), P08659. AID 1006, 2008. 10 min;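 active = inhibition above about 50% when tested at 10 µM, limit read from the data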
# Target sequence (P08659 whole entry, looked up): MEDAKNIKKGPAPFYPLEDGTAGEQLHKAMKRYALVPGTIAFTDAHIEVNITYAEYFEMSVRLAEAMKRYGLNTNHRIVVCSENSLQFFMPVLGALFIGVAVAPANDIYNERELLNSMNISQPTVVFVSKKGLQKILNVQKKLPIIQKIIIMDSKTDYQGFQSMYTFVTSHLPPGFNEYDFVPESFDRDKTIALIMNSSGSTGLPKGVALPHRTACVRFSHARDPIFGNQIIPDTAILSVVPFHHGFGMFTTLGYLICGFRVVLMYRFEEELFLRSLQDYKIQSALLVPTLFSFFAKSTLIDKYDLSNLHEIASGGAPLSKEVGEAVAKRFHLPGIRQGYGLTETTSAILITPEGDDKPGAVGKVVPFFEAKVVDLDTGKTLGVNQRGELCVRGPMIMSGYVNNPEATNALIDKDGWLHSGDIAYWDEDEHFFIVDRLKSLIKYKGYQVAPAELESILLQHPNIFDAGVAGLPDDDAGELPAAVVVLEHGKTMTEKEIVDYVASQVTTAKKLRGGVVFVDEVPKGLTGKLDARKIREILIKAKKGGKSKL
# C8 TRAIL sens = viability loss with TRAIL in NB7+C8 cells, primary screen, TRAIL sensitizer project, cell-based, ATPlite luminescence | 360,000 tested, 1% active | AID 624354, 2012 | inhibition (viability loss, TRAIL sensitization), % at 10 µM;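 active = compounds causing at least 50% loss of cell viability in the single-dose screen, relative to plate controls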
# PPC-1+TRAIL kill = compounds killing PPC-1 cancer cells with TRAIL present, primary screen, TRAIL potentiator project, ATPLite luminescence, uHTS; PPC-1 cells + TRAIL, ATPLite viability luminescence; cell killing (% activity), % at 4 µM or 5 µM; 220,000 tested, 0.41% active; AID 1443, 2008;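 active = cell killing above 50% in the first pass at 4 µM, then a duplicate retest at 5 µM averaging 50% or more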;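 note: plate controls were cells with TRAIL plus DMSO for no effect and medium-only wells lacking cells for full effect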
# FLuc stim CS = FLuc activators, initial screening, artefact control for FLuc-dependent activation tests, biochemical, ATPlite luminescence | ATPlite luciferase biochemical, 10 min; 0 = ATP-free wells, 1 = DMSO control | 200,000 tested, under 10 active | Luciferin 4-monooxygenase (Photinus pyralis), P08659 | activation factor at 10 µM;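 active = luciferase activation factor, scaled between plate controls, of at least 2 with compound at 10 µM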
#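 Assay system: Luciferase/luciferin detection reagent, cell-free biochemical luciferase assay / Read-out: luciferase activation / Benchmarks: No-ATP low control, compound-free enzyme-plus-ATP high control / Medium: PBS buffer for ATP / Detection: luminescence measurement of luciferase light output / Schedule: 10 min at ambient temperature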
# NF-kB neuron act = activators of NF-kB expression in neurons, primary screen, cell-based, HTS. AID 1239, 2008. human neuronal cells, NF-kB reporter expression; hits give high values. 190,000 tested, 1.6% active. fold change at 12.5 µM; in the data active = fold change above about 3.3
# PPC-1 tox = cytotoxicity in PPC-1 cells, confirmation, cytotoxicity control for TRAIL apoptosis potentiator project, cell-based, ATP content luminescence. shares compounds with PPC-1+TRAIL kill. PPC-1 viability, ATPlite luminescence, overnight. 1,200 tested, 50% active. cytotoxicity, % at 5 µM;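 active = reconfirmed compounds whose average cytotoxicity reaches 50% or more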;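 note: 0% = DMSO-treated cells and 100% = wells holding medium but no cells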
# * hit, by the source's call; nt = no result given.
SMILES,APP 5'UTR act,FLuc inh counter,C8 TRAIL sens,PPC-1+TRAIL kill,FLuc stim CS,NF-kB neuron act,PPC-1 tox
CCc1ccc(C(O)c2ncc(-c3cccc4ccccc34)[nH]2)cc1 (stereo unspecified),nt,nt,6,nt,nt,nt,nt
Nc1nc(CCl)nc(Nc2ccc3ccccc3c2)n1,nt,nt,95*,96*,nt,nt,95*
O=C(Nc1ccc(NC(=O)c2ccco2)cc1)c1ccco1,nt,nt,3,nt,nt,nt,nt
O=C(CCn1cnc2ccccc2c1=O)Nc1cccc(Cl)c1,-8,-7,10,-18,1.1,1.4,-35
Cc1nc2c(-c3ccc(Cl)cc3)cnn2c(N)c1-c1ccc(F)cc1,nt,nt,33,nt,nt,nt,nt
CC(=O)Oc1ccc(/C=C2/CCc3ccccc3C2=O)cc1,nt,nt,76*,38,nt,nt,44
COc1ccc(/C=C/C(=O)c2c(O)cc(C)oc2=O)c(OC)c1,53,95*,89*,87*,0,4.1*,86*
Cc1ccc(NC(=O)CCC(=O)NNC(=O)c2ccccc2[N+](=O)[O-])c(C)c1,-6,-6,-2,-10,1.1,0.92,-7
Cc1csc(N/N=C/c2ccccn2)n1,127,92*,73*,39,0.1,1.5,32
CC(=O)Nc1sc2c(c1-c1nc3ccccc3s1)CCN(C(C)C)C2,-70,-3,54*,37,1,2.7,27
COc1cccc2c1C(=O)O/C2=C/c1ccc2c(c1)OCO2,76,85*,63*,38,0.2,3.3,41
COc1cccc(C(=O)/C=C/Nc2cccc(O)c2)c1,148*,96*,82*,85*,0,12*,86*
COc1cc(NS(=O)(=O)c2ccc(-n3cccn3)cc2)cc(OC)c1,nt,nt,-4,nt,nt,nt,nt
COc1ccc(NC(=O)c2nc3ccccc3s2)cc1,208*,61*,46,36,0.4,7.5*,39
C(=N\Nc1nc2ccccc2s1)/c1ccccn1,nt,nt,nt,69*,nt,nt,73*
CCOc1ccc(C(=O)C(C)OC(=O)CN2C(=O)NC(C)(C)C2=O)cc1 (stereo unspecified),nt,nt,-7,nt,nt,nt,nt
CCCn1c(=O)c2sccc2n2c(CCCC(=O)NC3CCN(Cc4ccccc4)CC3)nnc12,nt,nt,10,nt,nt,nt,nt
CCN(CC)CCOC(=O)/C=C/c1ccccc1,nt,nt,1,16,nt,nt,nt
O=C(COc1ccc(CO)cc1Cl)Nc1ccc(F)cc1,nt,72*,54*,45,0.3,7.7*,46
CCOC(=O)c1sc(NC(=O)CSc2nc(C)cc(C)n2)c(C#N)c1C,13,-3,-2,9,1,0.95,nt
NS(=O)(=O)c1cccc(NC(=O)c2cc3ccccc3o2)c1,17,84*,63*,35,0.2,1.3,36
Cc1nnc(SCC(=O)N(CCC#N)c2ccc3c(c2)OCCO3)s1,nt,nt,-13,nt,nt,nt,nt
Nc1nn(-c2ccccc2)c(N)c1N=Nc1cccc(F)c1,nt,nt,11,11,nt,nt,nt
CC(=O)OC1CCC2(C)C(CCC3C2CC(=O)C2(C)C3CC(C3CCCC3=O)C2C(C)=O)C1 (stereo unspecified),nt,nt,-10,nt,nt,nt,nt
Fc1ccc(Cn2c(-c3cscn3)nc3ccccc32)c(Cl)c1,3,-5,-10,-3,1,0.89,10
O=C(/C=C/c1ccco1)Nc1ccc2c(c1)OCCO2,156*,89*,64*,64*,0.1,9.2*,63*
COc1cccc(CSc2nc3ccncc3[nH]2)c1,nt,nt,86*,83*,nt,nt,81*
C/C(=N/NC(=O)c1cc(C2CC2)[nH]n1)c1cccs1,120,84*,67*,60*,0.2,3.1,50

# Screening data deposited in PubChem by several laboratories.
